Results pooled from the literature.
Target: Casein kinase I isoform alpha (CSNK1A1, Homo sapiens, UniProt P48729)

C[C@@H](c1ccc(-n2cnc3c(N)ncnc32)cc1)N1CCc2nn(C)c(Cc3ccccc3)c2C1=O gave a remaining binding of 87% (binding; competition with immobilised ligand; 0.1 µM).
O=C(NCCCN1CCOCC1)c1ccc(Nc2ncc(Cl)c(-c3ccc(Cl)s3)n2)cc1 has a remaining binding of 100% (binding; competition with immobilised ligand; 1 µM).
O=C(NCC1CCOCC1)c1n[nH]cc1NC(=O)c1c(F)cccc1F gave a remaining binding of 77% (binding; competition with immobilised ligand; 1 µM).
O=C(c1ccc(Nc2nccc(-c3cc4ccccc4s3)n2)cc1)N1CCC(N2CCCC2)CC1 gave a remaining binding of 78% (binding; competition with immobilised ligand; 1 µM).
With FC(F)(F)Oc1cccc(-c2cnc3ccc(-c4ccncc4)nn23)c1 the remaining binding was 52% (cell-free assay; competition with immobilised ligand; 5 µM).
The remaining binding of CC1CCCN1c1nccc(-c2cnn3ncccc23)n1 (stereo not shown) is reported as 100% (binding; 1 µM).
The remaining binding of CS(=O)(=O)c1cc(C2(NC(=O)c3cncc4c3cnn4-c3ccc(F)cc3)CC2)ccn1 is reported as 96% (cell-free assay; competition with immobilised ligand; 1 µM).
C[C@H]1CCN(c2nccc(-c3cnn4ncccc34)n2)C1 gave a remaining binding of 47% (binding; 1 µM).
With Cc1cc(C)c(-n2ccn3nc(-c4cccnc4)cc23)cc1NC(=O)c1cc(C#N)cc(S(F)(F)(F)(F)F)c1 the remaining binding was 67% (cell-free assay; competition with immobilised ligand; 0.1 µM).
For C=CC(=O)N1CCC(C(=O)NCC(=O)N2CCN(c3nc(-c4cnc(N)nc4C(F)F)nc(N4CCOCC4)n3)CC2)CC1, the remaining binding was 89% (binding; competition with immobilised ligand; 1 µM).
For CS(=O)(=O)N1CCCC(NC(=O)[C@H](CCC2CCCCC2)NC(=O)c2ccc(CNc3ncnc4c3nnn4-c3ccccc3)cc2)C1 (stereo partly shown), the remaining binding was 99% (cell-free assay; competition with immobilised ligand; 0.1 µM).
With F[C@@H]1CCN(c2nccc(-c3cnn4ncccc34)n2)C1 the remaining binding was 90% (binding; 1 µM).
COc1cnc(Nc2cccc(S(N)(=O)=O)c2)nc1N1CCN(c2ccccc2)C(=O)C1 has a remaining binding of 93% (binding; competition with immobilised ligand; 1 µM).
CNC(=O)Nc1ccc2c(c1)CC[C@@]21OC(=O)N(CC(=O)N(Cc2ccc(F)cc2)[C@@H](C)C(F)(F)F)C1=O has a remaining binding of 93% (cell-free assay; competition with immobilised ligand; 1 µM).
CN(C)c1nccc(-c2cnn3ncccc23)n1 gave a remaining binding of 60% (binding; 1 µM).
With CCN1CCN(Cc2ccc(C(=O)Nc3ccc(C)c(Oc4ccc5c(c4)CC(=O)N5)c3)cc2C(F)(F)F)CC1 the remaining binding was 100% (binding; competition with immobilised ligand; 1 µM).
With N[C@H]1CCN(c2nccc(-c3cnn4ncccc34)n2)C1 the remaining binding was 41% (binding; 1 µM).
With CCCCN(CCCC)C(=O)CN1C[C@H](c2cc(OC)c3c(c2)OCO3)[C@@H](C(=O)O)[C@@H]1CC(C)(C)CCC the remaining binding was 98.1% (cell-free assay; competition with immobilised ligand; 1 µM).
CN(c1nccc(-c2cnn3ncccc23)n1)C1CC1 gave a remaining binding of 88% (binding; 1 µM).
The remaining binding of O=C(c1ccc(Nc2ncc(Cl)c(-c3cc4ccccc4s3)n2)cc1)N1CCC(N2CCCC2)CC1 is reported as 67% (binding; competition with immobilised ligand; 1 µM).
With CNCc1ccccc1-c1csc([C@H](C)Nc2nc(C)nc3cc(OC)c(OC)cc23)c1 the remaining binding was 74% (cell-free assay; competition with immobilised ligand; 1 µM).
c1cnn2ncc(-c3ccnc(N4CCC45COC5)n3)c2c1 has a remaining binding of 14% (binding; 1 µM).
